Experimental data: ChEMBL document CHEMBL2029264, “Indole-based fibrates as potential hypolipidemic and antiobesity agents” (J Med Chem, 2012)

Columns and labels:
Rattus norvegicus [1] = test: Toxicity in HFD-induced hyperlipidemic Charles Foster rat at 100 mg/kg/day, po administered for 4 weeks by macroscopic analysis; assay type: organism-based; design: route oral; settings: in vivo, 672 h
Outline: (§1)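 Male Charles Foster rats (200−225 g) were fed a high-fat diet for 4 weeks, then dosed at 100 mg/kg/d alongside the same diet for 4 more weeks. Survival was monitored. After an overnight fast, blood was drawn and the animals were sacrificed. Macroscopic inspection and autopsy were then performed, with n = 6 per group.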

Rattus norvegicus [2] = test: Toxicity in HFD-induced hyperlipidemic Charles Foster rat at 100 mg/kg/day, po administered for 4 weeks by autopsy analysis; assay type: organism-based; design: route oral; settings: in vivo, 672 h; outline: as §1

With `CCOC(=O)C(C)Oc1ccc(C(c2cn(CC)c3ccccc23)c2cn(CC)c3ccccc23)cc1` (configuration not stated) the Activity (Rattus norvegicus [1]) was “Non-toxic” and the Activity (Rattus norvegicus [2]) was “Non-toxic”.
